Experiment [1] relates to Human immunodeficiency virus 1. Briefly: Cytotoxic concentration against monocyte-derived macrophage infected by the HIV-1/Ba-L strain using neutral red staining assay. The format is functional. Summed up:
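Compound-exposed MDM, with drug renewed twice weekly, were checked microscopically during culture. At the end of culture they were stained with neutral red, and CC50 was calculated from the optical density values. The assay was repeated with cells from a second blood donor.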

Experiment [2] is filed under the species Oryctolagus cuniculus. Briefly: Inhibition of PAF-induced platelet aggregation was determined using platelet rich plasma (PRP) of New Zealand rabbits. The format is functional. Summed up: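 Rabbit platelet-rich plasma was incubated and stirred with antagonist for 2 min, then challenged with 2.5 nM PAF. Antagonist solutions in EtOH spanned 10^-2 to 10^-7 M. Aggregation was followed by continuous light-transmission recording and compared with PAF alone. IC50 came from dose-response curves (5-6 determinations).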

Experiment [3] concerns Human immunodeficiency virus 1. In words: Antiviral activity towards inhibition of HIV-1 replication using monocyte-derived macrophage infected by the HIV-1/Ba-L strain. The format is functional, organism-based. Summed up: (§1)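 Human monocytes were elutriated from seronegative donor PBMC and differentiated 7 days into MDM in RPMI 1640 with 10% heat-inactivated FCS. 1 million MDM were pretreated 1 h with compound and infected with 10 000 TCID50 (0.01 moi) HIV-1/Ba-L, then washed at 24 h. Medium and drug were renewed twice weekly. Read-out was supernatant RT activity, with a second donor repeat; mean ± SD.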

In experiment [4] the test system is Human immunodeficiency virus 1. In words: Percent inhibition at 100 uM dose of HIV-1 replication using monocyte-derived macrophages infected by the HIV-1/Ba-L strain. The format is functional. Summed up:
as §1

Experiment [5] concerns Human immunodeficiency virus 1. In words: Antiviral activity towards inhibition of replication of HIV-1-DAS infected monocyte-derived macrophage. Format: functional, organism-based.
Experiment [6] has as its system Human immunodeficiency virus 1. In words: Percent inhibition at 10 uM dose of HIV-1 replication using monocyte-derived macrophage infected by the HIV-1/Ba-L strain. Format: functional. Summed up: as §1

A word on the CC50: it is the concentration that lowers cell viability or growth by half. By IC50 is commonly meant the concentration that gives 50% inhibition. For `COc1cc(C(=O)N2CCN(C(=O)c3cc(OC)c(OC)c(OC)c3)C(C)C2)cc(OC)c1OC` (stereo not given), in experiment [1], the cytotoxic concentration (CC50) is over 100 µM. For the same molecule, the values for the IC50 in experiment [2] and in experiment [3] were 0.56 µM and 66 µM, respectively.
Molecule `COc1cc(C(=O)N2CCN(C(=O)c3cc(OC)c(OC)c(OC)c3)C(COC(=O)N3CCCC3)C2)cc(OC)c1OC` (stereo not given) gave a cytotoxic concentration (CC50) in experiment [1] of over 100 µM. For the same molecule, the IC50 in experiment [2] is 10 µM; in experiment [3] it was over 100 µM.
In general, inhibition refers to the drop in the measured response relative to a control, in per cent. In turn, `CCCN(CCC)C(=O)OCC1CN(C(=O)c2cc(OC)c(OC)c(OC)c2)CCN1C(=O)c1cc(OC)c(OC)c(OC)c1` (stereo not given) came in with a CC50 in experiment [1] of over 100 µM. The same molecule yielded an IC50 in experiment [2] of 0.37 µM. In experiment [4], the inhibition at 100 µM stood at 66%.
Consider `NC(=O)c1ccn2c1CS[C@@H]2c1cccnc1` [DACOPAFANT], for which it took 50 µM to reach half-maximal inhibition in experiment [5] (IC50).
In experiment [1], `COc1cc(C(=O)N2CCN(C(=O)c3cc(OC)c(OC)c(OC)c3)C(COC(=O)NC(C)CC(C)C)C2)cc(OC)c1OC` (stereo not given) registered a CC50 of over 100 µM. In experiment [2], this molecule came in with an IC50 of 0.28 µM. Moreover, in experiment [4], the inhibition at 100 µM was -2%.
On to `COc1cc(C(=O)N2CCN(C(=O)c3cc(OC)c(OC)c(OC)c3)C(CNC(=O)C(C)(C)C)C2)cc(OC)c1OC` (stereo not given), for which, in experiment [1], the CC50 is over 100 µM. Further, the IC50 in experiment [2] and in experiment [3] was over 100 µM each time.
In experiment [2], `NC(=O)c1ccn2c1CS[C@@H]2c1cccnc1` (racemic) [DACOPAFANT] showed an IC50 of 16 µM.
The molecule `COc1cc(C(=O)N2CCN(C(=O)c3cc(OC)c(OC)c(OC)c3)C(COC(=O)NC(C)(C)C)C2)cc(OC)c1OC` (stereo not given) came in with a CC50 in experiment [1] of over 100 µM. Half-maximal inhibition in experiment [2] (IC50) was put at 0.13 µM. Moreover, the inhibition at 100 µM in experiment [4] worked out at 52%.
On the same counts, the results for `COc1cc(C(=O)N2CCN(C(=O)c3cc(OC)c(OC)c(OC)c3)C(COC(=O)C(C)(C)C)C2)cc(OC)c1OC` (stereo not given) are over 100 µM, 0.1 µM and 25%.
`COc1cc(C(=O)N2CCN(C(=O)c3cc(OC)c(OC)c(OC)c3)C(COC(=O)N3CCCCC3)C2)cc(OC)c1OC` (stereo not given): in experiment [1], the cytotoxic concentration (CC50) is over 100 µM. In addition, the values for the IC50 in experiment [2] and in experiment [3] were 0.08 µM and 95 µM, respectively.
The molecule `COc1cc(C(=O)N2CCN(C(=O)c3cc(OC)c(OC)c(OC)c3)C(COC(=O)NCC(C)(C)C)C2)cc(OC)c1OC` (stereo not given) gave a CC50 in experiment [1] of over 100 µM. The same molecule returned a half-inhibitory concentration (IC50) in experiment [2] of 1 µM. The inhibition at 100 µM in experiment [4] turned out to be 74%.
`CCCCCCCCCCC1CN(C(=O)c2cc(OC)c(OC)c(OC)c2)CCN1C(=O)c1cc(OC)c(OC)c(OC)c1` (stereo not given): in experiment [1], the CC50 is over 50 µM. The same molecule returned an IC50 in experiment [2] of 0.24 µM. In addition, the inhibition at 10 µM in experiment [6] amounted to 40%.
Turning to `CCC1CN(C(=O)c2cc(OC)c(OC)c(OC)c2)CCN1C(=O)c1cc(OC)c(OC)c(OC)c1` (stereo not given), in experiment [1], the CC50 is over 100 µM. Moreover, the IC50 stood at 0.46 µM in experiment [2] and 230 µM in experiment [3].
Turning to `COc1cc(C(=O)N2CCN(C(=O)c3cc(OC)c(OC)c(OC)c3)C(CO)C2)cc(OC)c1OC` (stereo not given), the CC50 in experiment [1] was over 100 µM. Moreover, the IC50 in experiment [2] was 1.27 µM; in experiment [3], over 100 µM.
With `CCN(CC)C(=O)OCC1CN(C(=O)c2cc(OC)c(OC)c(OC)c2)CCN1C(=O)c1cc(OC)c(OC)c(OC)c1` (stereo not given) [PMS-601], in experiment [1], the CC50 was over 1000 µM. Also, the IC50 in experiment [2] turned out to be 8 µM; in experiment [3], 11 µM. Further, the inhibition at 100 µM in experiment [4] stood at 95%.
As for `COc1cc(C(=O)N2CCN(C(=O)c3cc(OC)c(OC)c(OC)c3)CC2)cc(OC)c1OC`, the CC50 in experiment [1] was over 100 µM. Further, the results for the IC50 in experiment [2] and in experiment [3] were 1.78 µM and over 100 µM, respectively.

Values taken from ChEMBL document CHEMBL1133726, “Structure-activity relationships in platelet-activating factor (PAF). 10. From PAF antagonism to inhibition of HIV-1 replication” (J Med Chem, 2000).
